Experimental data as given in ChEMBL document CHEMBL3351464, “Identifying novel selective non-nucleoside DNA methyltransferase 1 inhibitors through docking-based virtual screening” (J Med Chem, 2014).
Active and inactive are the calls of the source. The calls are words filed in the database; no cut-off is given here.

How the values were obtained:
[1] = target: DNA (cytosine-5)-methyltransferase 1 (Mus musculus, UniProt P13864); assay: Inhibition of N-terminal His6-tagged mouse DNMT1 (731 to 1602 residues) expressed in Escherichia coli BL21 (DE3) incubated for 15 mins before addition of [3H]-SAM and poly(dI-dC).poly(dI-dC) by liquid scintillation counting based radioactive methylation assay
Chain of DNA (cytosine-5)-methyltransferase 1 (P13864 whole entry, the tested form may be a part): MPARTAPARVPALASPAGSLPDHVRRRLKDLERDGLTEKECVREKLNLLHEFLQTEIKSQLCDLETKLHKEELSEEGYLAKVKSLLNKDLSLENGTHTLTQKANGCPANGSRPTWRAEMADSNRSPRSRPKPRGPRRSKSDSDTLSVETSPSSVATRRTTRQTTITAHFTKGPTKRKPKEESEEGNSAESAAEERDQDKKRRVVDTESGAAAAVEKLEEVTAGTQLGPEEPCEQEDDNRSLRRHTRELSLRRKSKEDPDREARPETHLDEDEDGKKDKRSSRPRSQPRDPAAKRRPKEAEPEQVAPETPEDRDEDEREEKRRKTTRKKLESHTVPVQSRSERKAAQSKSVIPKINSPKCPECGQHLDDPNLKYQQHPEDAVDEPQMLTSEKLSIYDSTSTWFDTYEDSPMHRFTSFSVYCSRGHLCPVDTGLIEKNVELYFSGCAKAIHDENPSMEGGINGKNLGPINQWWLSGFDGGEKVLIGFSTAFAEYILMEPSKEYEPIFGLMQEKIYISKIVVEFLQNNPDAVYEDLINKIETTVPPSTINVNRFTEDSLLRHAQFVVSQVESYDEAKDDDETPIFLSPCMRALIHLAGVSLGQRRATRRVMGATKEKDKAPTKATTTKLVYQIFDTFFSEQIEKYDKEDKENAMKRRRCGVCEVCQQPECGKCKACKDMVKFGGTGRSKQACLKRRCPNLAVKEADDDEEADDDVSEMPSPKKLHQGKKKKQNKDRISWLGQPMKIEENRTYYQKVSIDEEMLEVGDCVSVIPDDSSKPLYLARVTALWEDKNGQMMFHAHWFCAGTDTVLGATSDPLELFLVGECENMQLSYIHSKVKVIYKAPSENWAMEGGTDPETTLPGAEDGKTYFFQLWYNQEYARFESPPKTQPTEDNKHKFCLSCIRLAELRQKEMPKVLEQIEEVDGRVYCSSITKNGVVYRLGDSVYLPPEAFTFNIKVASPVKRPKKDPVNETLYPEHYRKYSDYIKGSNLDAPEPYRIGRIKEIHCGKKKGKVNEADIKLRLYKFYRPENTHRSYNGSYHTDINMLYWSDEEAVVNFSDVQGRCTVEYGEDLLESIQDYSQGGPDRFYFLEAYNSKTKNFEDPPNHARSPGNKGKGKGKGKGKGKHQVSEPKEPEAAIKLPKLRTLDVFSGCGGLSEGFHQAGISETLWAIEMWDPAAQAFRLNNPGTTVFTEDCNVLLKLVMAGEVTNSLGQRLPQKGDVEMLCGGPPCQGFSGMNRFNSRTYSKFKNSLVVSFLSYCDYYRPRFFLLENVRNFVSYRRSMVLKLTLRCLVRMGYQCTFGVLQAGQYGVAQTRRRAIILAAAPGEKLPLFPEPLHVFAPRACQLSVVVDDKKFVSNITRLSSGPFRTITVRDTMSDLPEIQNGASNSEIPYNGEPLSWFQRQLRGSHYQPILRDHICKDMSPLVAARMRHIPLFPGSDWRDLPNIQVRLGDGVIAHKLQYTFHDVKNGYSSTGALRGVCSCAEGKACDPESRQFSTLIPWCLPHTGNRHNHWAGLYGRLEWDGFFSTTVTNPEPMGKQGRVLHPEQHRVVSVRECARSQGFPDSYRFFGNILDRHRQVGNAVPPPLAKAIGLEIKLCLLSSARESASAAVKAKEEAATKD
Method in brief: (§1)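 Enzyme was preincubated with compound for 15 min at room temperature, then reacted for 60 min at 37°C. Products were filter-captured, washed and counted by scintillation. IC50 came from a nonlinear dose-response fit; single-point tests used 50 µM.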

HCT-116 = assay: Antiproliferative activity against human HCT116 cells assessed as inhibition of cell proliferation at 1.25 to 10 uM after 24 to 72 hrs by MTT assay; type: functional, cell-based
Method in brief: (§2)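 HCT116 maintained in McCoy's 5A and Capan-1 in DMEM, each with 10% FBS, at 37°C under 5% CO2. Cells were exposed to a range of compound concentrations from DMSO stocks, with DMSO-matched controls. Viability was read by MTT absorbance at 490 nm, and percent proliferation was normalized to control cells.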

CAPAN-1 = assay: Antiproliferative activity against human Capan1 cells assessed as inhibition of cell proliferation at 1.25 to 10 uM after 24 to 72 hrs by MTT assay; type: functional, cell-based; method in brief: as §2
[2] = Binding affinity to DNA (unknown origin) at 0.0625 to 0.5 mM by ethidium bromide dye based agarose gel electrophoresis method
[3] = target: DNA (cytosine-5)-methyltransferase 1 (Mus musculus) (UniProt P13864); assay: Inhibition of N-terminal His6-tagged mouse DNMT1 (731 to 1602 residues) at 200 uM expressed in Escherichia coli BL21 (DE3) incubated for 2 hrs using S-adenosylmethionine by ELISA
Chain of DNA (cytosine-5)-methyltransferase 1 (Mus musculus) (P13864 whole entry, the tested form may be a part): as above
Method in brief: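 Mouse DNMT1 was purified by HisTrap, SUMO-tag cleavage, heparin and gel filtration. 200 nM enzyme was incubated with 200 μM compound (1% DMSO) and AdoMet in DNMT assay buffer at 37°C for 2 h. Capture and detection antibodies were then applied, followed by developer for 10 min at room temperature. Absorbance was read at 450 nm, with AdoHcy as reference.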

[4] = target: DNA (cytosine-5)-methyltransferase 1 (Mus musculus) (UniProt P13864); assay: Inhibition of N-terminal His6-tagged mouse DNMT1 (731 to 1602 residues) expressed in Escherichia coli BL21 (DE3) at 50 uM incubated for 15 mins before addition of [3H]-SAM and poly(dI-dC).poly(dI-dC) by liquid scintillation counting based radioactive methylation assay; method in brief: as §1

Compound | IC50 [1] | inhibition [4] | also measured
O[C@H](CNCCc1c[nH]c2ccccc12)Cn1c2ccccc2c2ccccc21 | 7.3 µM | – | inhibition (HCT-116): Active; inhibition (CAPAN-1): Active
O[C@@H](CNCCc1c[nH]c2ccccc12)Cn1c2ccccc2c2ccccc21 | 15.6 µM | – | inhibition (HCT-116): Active; inhibition (CAPAN-1): Active
CC(C)NC[C@@H](O)COC(Cn1c2ccccc2c2ccccc21)Cn1c2ccccc2c2ccccc21 | 2.5 µM | – | inhibition (HCT-116): Active; inhibition (CAPAN-1): Active
CC(C)NC[C@H](O)COC(Cn1c2ccccc2c2ccccc21)Cn1c2ccccc2c2ccccc21 | 1.8 µM | – | inhibition (HCT-116): Active; inhibition (CAPAN-1): Active
COc1cccc2c1C(=O)c1c(O)c3c(c(O)c1C2=O)C[C@@](O)(C(=O)CO)C[C@@H]3O[C@H]1C[C@H](N)[C@H](O)[C@H](C)O1 | – | – | Activity [2]: Active
Cc1cc(Nc2ccc(NC(=O)c3ccc(Nc4ccnc5ccccc45)cc3)cc2)nc(N)n1 | – | – | Activity [2]: Active
Nc1ncnc2c1ncn2[C@@H]1O[C@H](CSCC[C@H](N)C(=O)O)[C@@H](O)[C@H]1O | – | – | inhibition [3]: Active
CC1CCN(CC(O)Cn2c3ccccc3c3ccccc32)CC1 (racemic) | 84.1 µM | 52.4% | –
OC(CNCc1ccccc1)Cn1c2c(c3ccccc31)CCCC2 (racemic) | 80.9 µM | 62.9% | –
OC(CNCCc1c[nH]c2ccccc12)Cn1c2ccc(Cl)cc2c2cc(Cl)ccc21 (racemic) | 2.5 µM | 89.5% | –
OC(CNCCc1ccccc1)Cn1c2ccccc2c2ccccc21 (racemic) | 20.7 µM | 73.9% | –
COCCNCC(O)Cn1c2ccccc2c2ccccc21 (racemic) | 29.6 µM | 71% | –
OCCNCC(O)Cn1c2ccc(Br)cc2c2cc(Br)ccc21 (racemic) | 14.1 µM | 99.7% | –
CCCN(CCC)CC(O)Cn1c2ccccc2c2ccccc21 (racemic) | – | 5.5% | –
CNCC(O)Cn1c(C)c(C)c2ccccc21 (racemic) | – | 1.1% | –
COc1ccc(NCC(O)Cn2c3ccccc3c3ccccc32)cc1 (racemic) | – | 0.6% | –
Cc1c(C)n(CC(O)CNC2CCCCC2)c2ccccc12 (racemic) | – | 2.4% | –
OC(CN1CCOCC1)Cn1c2ccccc2c2ccccc21 (racemic) | – | -5% | –
OC(CNC1CC1)Cn1c2ccccc2c2ccccc21 (racemic) | – | 42.6% | –
OC(CNCC1CCCO1)Cn1c2ccccc2c2ccccc21 (racemic) | – | 40.1% | –
OC(CNCCOc1ccccc1)Cn1c2ccccc2c2ccccc21 (racemic) | – | 29.7% | –
OCCCNCC(O)Cn1c2ccccc2c2ccccc21 (racemic) | – | 42.5% | –
